Test results as given in paper PMC6800648 (Cell chemical biology, 2019).
Values belong to the molecule of their own block, whether it stands above or below them. Numbered stars: 1 amine (or outer) side, 2 acyl side, 3 side chain; on linkers, the order of the positions; unused ones are H or OH. Square brackets hold non-standard residues; d marks the D form. Peptide text beside a SMILES is read from it. * marks the point of attachment. NH(CH2CH2O)11C2H4NHBiotinyl = O=C(CCCC[C@@H]1SC[C@@H]2NC(=O)N[C@@H]21)NCCOCCOCCOCCOCCOCCOCCOCCOCCOCCOCCOCCN*; Lys(Me,2-norbornyl) = CN(CCCC[C@H](N)C(=O)O)C1CC2CCC1C2; X10 = CN(CCCC[C@H](N[*:1])C(=O)[*:2])C1C2CC3CC(C2)CC1C3; X2 = COc1ccc(CN(C)CCCC[C@H](N[*:1])C(=O)[*:2])cc1; X4 = COC(C)N(C)CCCC[C@H](N[*:1])C(=O)[*:2]; Benzoyl(4-tBu) = CC(C)(C)c1ccc(C(=O)*)cc1; Lys(Et2) = CCN(CC)CCCC[C@H](N)C(=O)O; NMeA = CN[C@@H](C)C(=O)O

Tests used:
CBX7 [1] = target: T1, CBX7 (Mus musculus, UniProt Q8VDS3); experiment: Polycomb in-vivo Assay; format: cell-based; settings: for activity in the Polycomb in-vivo Assay (reactivation of GFP expression): 48-hour treatment, flow cytometry
T1 sequence (Q8VDS3 2-69 limits assumed): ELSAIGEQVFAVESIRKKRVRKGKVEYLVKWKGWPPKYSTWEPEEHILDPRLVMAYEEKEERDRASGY

CBX7 chromodomain [2] = target: T2, CBX7 chromodomain (Homo sapiens, UniProt O95931); experiment: Fluorescence polarization; format: biochemical; settings: 30 μM CBX7 chromodomain, 100 nM FAM-dsDNA
T2 sequence (O95931 1-62): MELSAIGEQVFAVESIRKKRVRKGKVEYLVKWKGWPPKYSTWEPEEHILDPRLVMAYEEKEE
Procedure, shortened: (§1)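 Buffer: 25 mM Tris-HCl pH 7.4, 100 mM NaCl, 0.05% Tween-20, 2 mM DTT; 100 nM FAM-dsDNA or FAM-ANRIL-RNA; 0.2% DMSO; 30 min at RT. Compound titration: eight-point three-fold series from 100 µM with 30 µM CBX7 chromodomain. Ratio mode: CBX7 and test compound co-diluted at fixed 3:1 from 300 µM/100 µM. Polarisation normalised to a no-protein control; α fitted by the Stockton-Ehlert allosteric model.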

CBX7 chromodomain [3] = target: T2, CBX7 chromodomain; experiment: Fluorescence polarization; format: biochemical; settings: 30 μM CBX7 chromodomain, 100 nM FAM-ANRIL-RNA
Procedure, shortened: as §1

CBX7 chromodomain [4] = target: T2, CBX7 chromodomain; experiment: Electrophoretic mobility shift assay; format: biochemical; settings: EMSA, 150 mM CBX7 and 100 nM FAM-dsDNA probe, 1:3 ratio of compound to CBX7
Procedure, shortened: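 Buffer: 25 mM Tris-HCl pH 7.4, 100 mM NaCl, 0.05% Tween-20, 2 mM DTT. Compound runs used 150 µM CBX7 with 100 nM FAM-DNA probe and 50 µM test compound (0.3% DMSO); protein-only runs used a three-fold CBX7 series. Binding 20 min on ice. Native 10% Tris-glycine gel at 100 V, 4°C, 90 min in the dark. FAM fluorescence imaged, then Coomassie-stained.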

[5] = test system: 120 purified Kme reader domains; experiment: Chromatin-associated domain array; format: binding; settings: biotinylated ligand, fluorescently tagged streptavidin visualization
canonical PRC1 complex = experiment: Chemiprecipitation; format: binding, human; settings: PC3 cell lysates, western blot
Procedure, shortened: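 PC3 cells in DMEM/F12 plus 10% FBS were grown to 80–90% confluency, trypsinised, PBS-washed twice, and lysed fresh or after flash freezing. Lysates were pulled down with biotinylated test compounds. Beads were boiled in Laemmli buffer at 95 °C for 3 min, with 1% input. Proteins were separated by SDS-PAGE and blotted to PVDF. Primary antibody overnight at 4°C; infrared secondaries (1:10,000).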

CBX7 [6] = target: T3, CBX7 (Mus musculus, UniProt Q8VDS3); format: cell-based; settings: TetOFF reporter cell line; UNC4976 compared to UNC3866 treatment
T3 sequence (Q8VDS3 1-158): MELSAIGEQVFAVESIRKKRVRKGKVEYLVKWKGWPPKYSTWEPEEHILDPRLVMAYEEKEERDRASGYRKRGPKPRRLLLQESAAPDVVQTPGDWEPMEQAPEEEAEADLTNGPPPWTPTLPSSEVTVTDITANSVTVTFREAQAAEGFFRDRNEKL

mESCs = experiment: CellTiter-Glo viability assay in mESCs; format: cell-based, mouse; settings: 48 hr
Procedure, shortened: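 Mouse ES cells, 5,000 per well, exposed in technical triplicate for 48 hr at 37°C to a ten-point three-fold dilution series prepared from 50 mM DMSO stocks (0.2% DMSO final). Media-only wells served as negative controls. After equilibrating at room temperature, CellTiter-Glo was added, with 2 min shaking and 10 min settling, then luminescence read.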

[7] = Solubility observed in the Polycomb in-vivo Assay; settings: above 30 mM in the Polycomb in-vivo Assay
[8] = target: T4, CDYL2 chromodomain (residues 1–75 of NP_689555) (UniProt Q8N8U2 1-75); experiment: ITC
T4 sequence (looked up): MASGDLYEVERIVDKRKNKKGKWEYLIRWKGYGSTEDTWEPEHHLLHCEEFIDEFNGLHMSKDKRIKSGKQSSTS

[9] = target: T5, CBX2 chromodomain (residues 9–66 of NP_005180) (UniProt Q14781-1 9-66); experiment: ITC
T5 sequence (looked up): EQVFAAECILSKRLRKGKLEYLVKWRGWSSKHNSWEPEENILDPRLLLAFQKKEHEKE

[10] = target: T6, CBX6 chromodomain (residues 8–65 of NP_055107) (UniProt O95503 8-65); experiment: ITC
T6 sequence (looked up): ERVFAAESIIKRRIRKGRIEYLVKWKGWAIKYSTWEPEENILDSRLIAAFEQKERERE

CBX7 chromodomain [11] = target: CBX7 chromodomain (UniProt O95931 8-62); experiment: fluorescence polarization

Molecule: Cc1ccccc1Cn1c(=N)n(CC(O)c2ccc(Cl)c(Cl)c2)c2ccccc21.Cl (stereo not shown) [MS351, reference compound]
activity in the Polycomb in-vivo Assay (reactivation of GFP expression) (CBX7 [1]): inactive
change of fluorescence polarization on compound titration (CBX7 chromodomain [2]): did not observe increased fluorescence polarization
change of fluorescence polarization on compound titration (CBX7 chromodomain [3]): did not observe increased fluorescence polarization
effect on FAM-dsDNA binding to CBX7 (CBX7 chromodomain [4]): did not observe enhancement

Molecule: COc1cccc(C(=O)N2CCN(C(=O)COc3cccc(C)c3)CC2)c1OC [MS452, reference compound]
activity in the Polycomb in-vivo Assay (reactivation of GFP expression) (CBX7 [1]): inactive
change of fluorescence polarization on compound titration (CBX7 chromodomain [2]): slight destabilizing effect
change of fluorescence polarization on compound titration (CBX7 chromodomain [3]): slight destabilizing effect
effect on FAM-dsDNA binding to CBX7 (CBX7 chromodomain [4]): no effect

Molecule: CCN(CC)CCCC[C@H](NC(=O)[C@H](CC(C)C)NC(=O)[C@H](C)NC(=O)[C@H](Cc1ccccc1)NC(=O)c1ccc(C(C)(C)C)cc1)C(=O)N[C@@H](CO)C(=O)NCCOCCOCCOCCOCCOCCOCCOCCOCCOCCOCCOCCNC(=O)CCCC[C@@H]1SC[C@@H]2NC(=O)N[C@@H]21 [UNC4195, 4-(tert-butyl)-N-((2S,5S,8S,11S,14S)-11-(4-(diethylamino)butyl)-14-(hydroxymethyl)-8-isobutyl-5-methyl-3,6,9,12,15,53-hexaoxo-57-((3aS,4S,6aR)-2-oxohexahydro-1H-thieno[3,4-d]imidazol-4-yl)-1-phenyl-19,22,25,28,31,34,37,40,43,46,49-undecaoxa-4,7,10,13,16,52-hexaazaheptapentacontan-2-yl)benzamide, reference compound] ({Benzoyl(4-tBu)}-FAL[Lys(Et2)]S-{NH(CH2CH2O)11C2H4NHBiotinyl})
selectivity profile on CADOR microarray [5]: binding interactions were only detected for all five Polycomb CBX chromodomains and a small subset of CDY chromodomains
pulldown of canonical PRC1 components (CBX4, CBX7, CBX8, RING1B, BMI1) (canonical PRC1 complex): we detected pulldown of CBX4, CBX7, CBX8, RING1B, and BMI1

Molecule: CCN(CC)CCCC[C@H](NC(=O)[C@H](CC(C)C)NC(=O)[C@H](C)N(C)C(=O)[C@H](Cc1ccccc1)NC(=O)c1ccc(C(C)(C)C)cc1)C(=O)N[C@@H](CO)C(=O)OC [UNC4219, methyl N^2-N-((4-(tert-butyl)benzoyl)-L-phenylalanyl)-N-methyl-L-alanyl-L-leucyl-N^6,N^6-diethyl-L-lysyl-L-serinate, reference compound] ({Benzoyl(4-tBu)}-F[NMeA]L[Lys(Et2)]S-OMe)
activity in the Polycomb in-vivo Assay (reactivation of GFP expression) (CBX7 [1]): inactive
derepression of the GFP reporter gene / maintenance of Polycomb silencing (CBX7 [6]): unaffected
mESC viability upon compound treatment (mESCs): non-toxic
effect on FAM-dsDNA binding to CBX7 (CBX7 chromodomain [4]): no effect

Molecule: CC(C)C[C@H](NC(=O)[C@H](C)NC(=O)[C@H](Cc1ccccc1)NC(=O)c1ccc(C(C)(C)C)cc1)C(=O)N[C@@H](CCCCN(C)C1CC2CCC1C2)C(=O)N[C@@H](CO)C(=O)NCCOCCOCCOCCOCCOCCOCCOCCOCCOCCOCCOCCNC(=O)CCCC[C@@H]1SC[C@@H]2NC(=O)N[C@@H]21 (stereo partly drawn) [UNC5355, N-((2S,5S,8S,11S,14S)-11-(4-(bicyclo[2.2.1]heptan-2-yl(methyl)amino)butyl)-14-(hydroxymethyl)-8-isobutyl-5-methyl-3,6,9,12,15,53-hexaoxo-57-((3aS,4S,6aR)-2-oxohexahydro-1H-thieno[3,4-d]imidazol-4-yl)-1-phenyl-19,22,25,28,31,34,37,40,43,46,49-undecaoxa-4,7,10,13,16,52-hexaazaheptapentacontan-2-yl)-4-(tert-butyl)benzamide] ({Benzoyl(4-tBu)}-FAL[Lys(Me,2-norbornyl)]S-{NH(CH2CH2O)11C2H4NHBiotinyl})
selectivity profile on CADOR microarray [5]: binding interactions were only detected for all five Polycomb CBX chromodomains and a small subset of CDY chromodomains
pulldown of CBX2 and CBX6 (canonical PRC1 complex): not detected
pulldown of canonical PRC1 components (CBX4, CBX7, CBX8, RING1B, BMI1) (canonical PRC1 complex): all five components previously mentioned were similarly pulled down

Molecule: UGGAGUUGCGUUCCA (structured_RNA) [FAM-ANRIL-RNA (ANRIL Loop C) FP probe]
binding signal (CBX7 chromodomain [11]): 4 fold affinity (alpha)

Continued, values first:

EC50 (CBX7 [1]): 1020 ± 175 nM
solubility in this assay [7]: markedly poor solubility
Molecule: COC(=O)[C@H](CO)NC(=O)[C@H](CCCCN(C)C1C2CC3CC(C2)CC1C3)NC(=O)[C@H](CC(C)C)NC(=O)[C@H](C)NC(=O)[C@H](Cc1ccccc1)NC(=O)c1ccc(C(C)(C)C)cc1 (stereo partly drawn) [UNC6373, methyl N^6-((1S,3S,5S,7S)-adamantan-2-yl)-N^2-(4-(tert-butyl)benzoyl)-L-phenylalanyl-L-alanyl-L-leucyl-N^6-methyl-L-lysyl-L-serinate] ({Benzoyl(4-tBu)}-FAL[X10]S-OMe)

EC50 (CBX7 [1]): 23700 ± 1740 nM
Molecule: COC(=O)[C@H](CO)NC(=O)[C@H](CCCCN(C)C(C)OC)NC(=O)[C@H](CC(C)C)NC(=O)[C@H](C)NC(=O)[C@H](Cc1ccccc1)NC(=O)c1ccc(C(C)(C)C)cc1 (stereo partly drawn) [UNC6481, methyl N^2-(4-(tert-butyl)benzoyl)-L-phenylalanyl-L-alanyl-L-leucyl-N^6-(1-methoxyethyl)-N^6-methyl-L-lysyl-L-serinate] ({Benzoyl(4-tBu)}-FAL[X4]S-OMe)

EC50 (CBX7 [1]): 2060 ± 135 nM
Molecule: COC(=O)[C@H](CO)NC(=O)[C@H](CCCCN(C)Cc1ccc(OC)cc1)NC(=O)[C@H](CC(C)C)NC(=O)[C@H](C)NC(=O)[C@H](Cc1ccccc1)NC(=O)c1ccc(C(C)(C)C)cc1 [UNC6483, methyl N^2-(4-(tert-butyl)benzoyl)-L-phenylalanyl-L-alanyl-L-leucyl-N^6-(4-methoxybenzyl)-N^6-methyl-L-lysyl-L-serinate] ({Benzoyl(4-tBu)}-FAL[X2]S-OMe)

fold selectivity for CBX4/7 over CDYL2 [8]: 8 fold
fold selectivity for CBX4/7 over CBX2 [9]: 28 fold
fold selectivity for CBX4/7 over CBX6 [10]: 9 fold
B1: UNC4976 (peptide)
peptide: FALKS
modifications: N-terminal 4-(tert-butyl)benzoyl cap on Phe1; Lys4 is N6-(bicyclo[2.2.1]heptan-2-yl)-N6-methyl-L-lysine (N6-methyl-N6-norbornyl lysine); C-terminal methyl ester on Ser5
